Measured values: ChEMBL document CHEMBL2321751, “Optimization of chloronitrobenzamides (CNBs) as therapeutic leads for human African trypanosomiasis (HAT)” (J Med Chem, 2013)
In brackets after ≈: the same amount, converted by molar mass.

Legend:
[1] = Kinetic solubility of the compound in PBS buffer at pH 7.4 after 18 hrs by UV spectrophotometric analysis; format: physicochemical; settings: for solubility kinetic at 18 h: PBS buffer, pH 7.4, read-out: Kinetic_solubility; for Kinetic_solubility: buffer, pH 7.4, 18 h, BLD = below limit of detection
In short: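 Compound from a 10 mM stock was added to PBS pH 7.4 and left 18 h at room temperature. The suspension was filtered, and the filtrate was mixed 1:1 with 1-propanol. Solubility was derived from UV spectrum AUC (250–500 nm) relative to a 1-propanol/PBS reference. Run in triplicate.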

Raji = test: Cytotoxicity against human Raji cells after 72 hrs by Cell Titre Glo assay; format: cell-based
In short: (§1)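 Human cells grown to 80% confluence were plated in 384-well format and received compound dilutions by pin tool. After 72 h at 37 °C in 5% CO2, viability was measured by CellTiter-Glo luminescence.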

BJ = test: Cytotoxicity against human BJ cells after 72 hrs by Cell Titre Glo assay; format: cell-based; in short: as §1
HEK293 = test: Cytotoxicity against HEK293 cells after 72 hrs by Cell Titre Glo assay; format: cell-based; settings: Homo sapiens, HEK293, 72 h; in short: as §1
HepG2 = test: Cytotoxicity against human HepG2 cells after 72 hrs by Cell Titre Glo assay; format: cell-based; settings: HepG2, 72 h; in short: as §1
[2] = test system: Trypanosoma brucei brucei; test: Antitrypanosomal activity against Trypanosoma brucei brucei 221 after 48 hrs by Cell Titre Glo assay; format: functional, organism-based; settings: Trypanosoma brucei, 221, 48 h
In short: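 Bloodstream-form parasites grown in HMI-9 with 10% heat-inactivated FBS, 10% Serum Plus and penicillin/streptomycin at 37 °C, 5% CO₂, to 1 × 10⁶ cells/mL. Diluted to 1 × 10⁴ cells/mL, then dosed with a DMSO dilution series by pin transfer. Incubated 48 h at 37 °C, 5% CO₂. Viability read by CellTiter-Glo luminescence. EC₅₀ from a variable-slope sigmoidal fit. Mean of six replicates, errors as 95% CI.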

[3] = Permeability of the compound at pH 7.4 by PAMPA; format: ADME; settings: for permeability: pampa, BLD = below limit of detection; for Papp: PAMPA, read-out: permeability
In short: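 Compound (10 mM DMSO stock) was diluted in system solution buffer pH 7.4 and placed in the donor chamber of a PAMPA sandwich whose membrane was coated with GIT lipid. Acceptor buffer filled the acceptor chamber, and the assembly was stirred for 30 min. Donor and acceptor UV spectra (250–500 nm) were compared with a reference to give the permeability coefficient. Run in triplicate.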

| Structure (SMILES) | solubility kinetic at 18 h [1] [µM] | EC50 (Raji) [µM] | EC50 (BJ) [µM] | EC50 (HEK293) [µM] | EC50 (HepG2) [µM] | EC50 [2] [µM] | permeability [3] | Papp [3] [×10⁻⁶ cm/s] | Kinetic_solubility [1] |
| --- | --- | --- | --- | --- | --- | --- | --- | --- | --- |
| O=C(Nc1cc(-c2nc3ccccc3s2)ccc1Cl)c1cc([N+](=O)[O-])ccc1Cl | 0.1 (≈ 0.0444 µg/mL) | > 25 | > 25 | > 25 | > 25 | 0.24 | BLD |  |  |
| O=C(Nc1ccc(Cl)c(-c2nc3ccccc3s2)c1)c1cc([N+](=O)[O-])ccc1Cl | 0.41 (≈ 0.182 µg/mL) | > 25 | > 25 | > 25 | > 25 | 0.32 |  | 3 |  |
| Cc1ccc(-c2nc3ccccc3o2)cc1NC(=O)c1cc([N+](=O)[O-])ccc1Cl | 0.31 (≈ 0.126 µg/mL) | > 14 | > 14 | > 14 | > 14 | 0.02 | BLD |  |  |
| O=C(O)COc1cc(Cl)c(C(=O)Nc2cccc(-c3nc4ccccc4s3)c2)cc1[N+](=O)[O-] | 6.7 (≈ 3.24 µg/mL) | > 25 | > 25 | > 25 | > 25 | 0.8 |  | < 1 |  |
| O=C(Nc1cccc(-c2nc3ccccc3[nH]2)c1)c1cc([N+](=O)[O-])ccc1Cl | 1.4 (≈ 0.55 µg/mL) | 20.7 | > 27 | > 27 | > 27 | 26 |  | 352 |  |
| O=C(Nc1cc(C(F)(F)F)cc(C(F)(F)F)c1)c1cc([N+](=O)[O-])ccc1Cl |  | 14 | 22 | 14 | > 27 | 9.6 |  | 44 | BLD |
| O=C(Nc1nc2c(Cl)cccc2s1)c1cc([N+](=O)[O-])ccc1Cl | 0.72 (≈ 0.265 µg/mL) | 15 | > 27 | > 27 | > 27 | 12 |  | 242 |  |
| CCOC(=O)Cc1cc(Cl)c(C(=O)Nc2cc(-c3nc4ccccc4s3)ccc2C)cc1[N+](=O)[O-] | 0.19 (≈ 0.0969 µg/mL) | > 25 | > 25 | > 25 | > 25 | 0.52 |  | 10 |  |
| COc1ccc(NC(=O)c2cc([N+](=O)[O-])ccc2Cl)cc1-c1nc2ccccc2s1 | 0.26 (≈ 0.114 µg/mL) | > 25 | > 25 | > 25 | > 25 | 3.6 | BLD |  |  |
| O=C(Nc1ccc(F)c(-c2nc3ccccc3o2)c1)c1cc([N+](=O)[O-])ccc1Cl | 0.27 (≈ 0.111 µg/mL) | > 25 | > 25 | > 25 | > 25 | 0.17 |  | 366 |  |
| O=C(Nc1cccc(-c2nc3ccccc3s2)c1)c1cc([N+](=O)[O-])c(O)cc1Cl | 2.2 (≈ 0.937 µg/mL) | > 25 | > 25 | > 25 | > 25 | > 33 |  | 307 |  |
| O=C(Nc1ccc(O)c(-c2nc3ccccc3s2)c1)c1cc([N+](=O)[O-])ccc1Cl | 0.023 (≈ 0.00979 µg/mL) | > 25 | > 25 | > 25 | > 25 | > 33 | BLD |  |  |
| Cc1cc(NC(=O)c2cc([N+](=O)[O-])ccc2Cl)cc(-c2nc3ccccc3o2)c1O | 0.09 (≈ 0.0381 µg/mL) | > 25 | > 25 | > 25 | > 25 | 0.22 |  | 105 |  |
| COc1ccc(-c2nc3ccccc3o2)cc1NC(=O)c1cc([N+](=O)[O-])ccc1Cl | 0.09 (≈ 0.0381 µg/mL) | > 25 | > 25 | > 25 | > 25 | 0.12 |  | 274 |  |
| O=C(Nc1nc(-c2cccc(F)c2)cs1)c1cc([N+](=O)[O-])ccc1Cl | 0.78 (≈ 0.295 µg/mL) | 11 | 24 | 8.7 | 18 | 3.5 |  | 3 |  |
| O=C(Nc1ccccc1-c1nc2ccccc2s1)c1cc([N+](=O)[O-])ccc1Cl |  | > 27 | > 27 | > 27 | > 27 | > 33 |  |  |  |
| Cc1ccc(-c2nc3ccccc3s2)cc1NC(=O)c1cc([N+](=O)[O-])c(N2CCCCC2)cc1Cl |  | > 25 | > 25 | > 25 | > 25 | 0.73 |  | < 1 | BLD |

| Structure (SMILES) | solubility kinetic at 18 h [1] [µM] | EC50 (Raji) [µM] | EC50 (BJ) [µM] | EC50 (HEK293) [µM] | EC50 (HepG2) [µM] | EC50 [2] [µM] | permeability [3] | Papp [3] [×10⁻⁶ cm/s] | Kinetic_solubility [1] |
| --- | --- | --- | --- | --- | --- | --- | --- | --- | --- |
| Cc1ccc(-c2nc3ccccc3s2)cc1NC(=O)c1cc([N+](=O)[O-])c(N(C)C)cc1Cl | 0.03 (≈ 0.014 µg/mL) | > 25 | > 25 | > 25 | > 25 | 0.47 |  | < 1 |  |
| O=C(CNc1ccc(-c2nc3ccccc3s2)cc1)c1cc([N+](=O)[O-])ccc1Cl |  | > 27 | > 27 | > 27 | > 27 | > 16 |  |  |  |
| O=C(Nc1ccc(Cl)cc1)c1cc([N+](=O)[O-])ccc1Cl |  | > 27 | > 27 | > 27 | > 27 |  |  |  |  |
| Cc1c(NC(=O)c2cc([N+](=O)[O-])ccc2Cl)cccc1-c1nc2ccccc2s1 |  | > 25 | > 25 | > 25 | > 25 | 0.68 | BLD |  | BLD |
| O=C(Nc1ccc(-c2nc3ccccc3s2)cc1)c1cc([N+](=O)[O-])ccc1Cl |  | > 27 | > 27 | > 27 | > 27 | 1.1 | BLD |  | BLD |
| O=C(Nc1nc(-c2ccc(Cl)cc2)cs1)c1cc([N+](=O)[O-])ccc1Cl |  | 12 | 18 | 15 | > 27 | 4.6 |  | 3 | BLD |
| O=C(Nc1cc(-c2nc3ccccc3o2)ccc1F)c1cc([N+](=O)[O-])ccc1Cl |  | > 25 | > 25 | > 25 | > 25 | 0.3 |  | 214 | BLD |
| O=C(Nc1ccc(-c2ccccc2)cc1)c1cc([N+](=O)[O-])ccc1Cl | 0.12 (≈ 0.0423 µg/mL) | > 27 | > 27 | > 27 | > 27 | 1.9 |  | 26 |  |
| O=C(Nc1cccc(-c2ccccc2)c1)c1cc([N+](=O)[O-])ccc1Cl | 0.41 (≈ 0.145 µg/mL) | > 27 | > 27 | 22 | > 27 | 1.2 | BLD |  |  |
| COc1ccc(-c2nc3ccccc3s2)cc1NC(=O)c1cc([N+](=O)[O-])c(N2CCC(C(=O)O)CC2)cc1Cl | 0.21 (≈ 0.119 µg/mL) | > 25 | > 25 | > 25 | > 25 | 0.64 |  | 5 |  |
| Cc1cc(NC(=O)c2cc([N+](=O)[O-])ccc2Cl)cc(-c2nc3ccccc3s2)c1O | 0.43 (≈ 0.189 µg/mL) | > 25 | > 25 | > 25 | > 25 | > 10 |  | 48 |  |
| COC(=O)C1CCN(c2cc(Cl)c(C(=O)Nc3cc(-c4nc5ccccc5s4)ccc3OC)cc2[N+](=O)[O-])CC1 | 0.17 (≈ 0.0988 µg/mL) | > 25 | > 25 | > 25 | > 25 | 0.72 |  | < 1 |  |
| Cc1ccc(-c2nc3ccccc3s2)cc1NC(=O)c1cc([N+](=O)[O-])c(N2CCC(C(=O)O)CC2)cc1Cl | 0.59 (≈ 0.325 µg/mL) | > 25 | > 25 | > 25 | > 25 | 0.5 |  | 17 |  |
| O=C(Nc1nc2ccc(Cl)cc2s1)c1cc([N+](=O)[O-])ccc1Cl | 1.2 (≈ 0.442 µg/mL) | > 27 | > 27 | > 27 | > 27 | 8.1 |  | 138 |  |
| COC(=O)C1CCN(c2cc(Cl)c(C(=O)Nc3cc(-c4nc5ccccc5s4)ccc3C)cc2[N+](=O)[O-])CC1 |  | > 25 | > 25 | > 25 | > 25 | 0.31 |  | 24 | BLD |
| O=C(Nc1nc2ccc(F)cc2s1)c1cc([N+](=O)[O-])ccc1Cl | 0.57 (≈ 0.2 µg/mL) | > 27 | > 27 | > 27 | > 27 | 5.6 |  | 10 |  |
